bCat KO growth: beta-catenin-lacking colon tumor cell growth suppression | HCT116 beta-catenin knockout viability, CellTiter-Glo, 60 h; stronger effect = lower value | viability, % at 10 µM | 1.5% of 140,000 active;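 active means viability at or under a set limit, the compound median less 4 SD, cut at about 6% in these data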
TNAP act hi DEA: activators of human TNAP at high phosphate acceptor concentration; 200,000 tested, under 10 active; activation factor at 20 µM; AID 1136; P05186; purified TNAP, CDP-star luminescence, 1 M DEA, 30 min; stronger effect = higher value; 0 = EDTA background, 1 = DMSO-only activity;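 active means activation factor at least 2 at 20 µM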
Target sequence (P05186 whole entry, looked up): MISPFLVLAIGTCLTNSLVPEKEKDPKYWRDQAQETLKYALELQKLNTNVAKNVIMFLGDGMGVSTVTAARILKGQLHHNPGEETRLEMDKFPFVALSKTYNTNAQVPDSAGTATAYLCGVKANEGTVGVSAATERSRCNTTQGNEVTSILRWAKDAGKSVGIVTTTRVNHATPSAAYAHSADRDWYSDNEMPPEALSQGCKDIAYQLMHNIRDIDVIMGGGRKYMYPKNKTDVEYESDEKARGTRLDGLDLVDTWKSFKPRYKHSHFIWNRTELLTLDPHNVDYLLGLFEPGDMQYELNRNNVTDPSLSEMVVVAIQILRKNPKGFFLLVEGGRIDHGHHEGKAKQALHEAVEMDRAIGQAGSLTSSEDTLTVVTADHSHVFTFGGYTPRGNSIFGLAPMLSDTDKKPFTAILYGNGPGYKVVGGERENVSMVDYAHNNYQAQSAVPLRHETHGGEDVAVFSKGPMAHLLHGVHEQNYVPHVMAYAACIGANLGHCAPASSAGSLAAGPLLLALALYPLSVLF
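Control set: EDTA negative control, DMSO positive control / Assay system: human TNAP / Quantity: TNAP 1/800 final / Evaluation: TNAP activation factor scaled between EDTA and DMSO control wells / Measured by: luminescent substrate turnover signal / Compound dosing: one dose, 20 µM / Times: 30 min enzyme reaction at room temperature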
TNAP inh hi DEA: TNAP (human) inhibition, high acceptor; purified TNAP, CDP-star luminescence, 1 M DEA; AID 1135; P05186; inhibition, % at 20 µM; 0.03% of 200,000 active;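 active means over 50% inhibition of tissue-nonspecific alkaline phosphatase at 20 µM in the single-dose screen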
TNAP inh noacc: blocks human TNAP activity with no phosphate acceptor present; P05186; purified TNAP, CDP-star luminescence, 30 min; inhibition, % at 20 µM; 0.26% of 200,000 active;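 active means tissue-nonspecific alkaline phosphatase inhibition above about 50% at 20 µM in the single-dose screen, limit read from the data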
HCT116 PTEN-null: growth suppressors of cells with PTEN tumor suppressor deletion. HCT116 PTEN-null viability, CellTiter-Glo, 60 h; stronger effect = lower value. viability, % at 10 µM. 1.2% of 140,000 active. AID 827;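 active means viability at or below a set limit, 4 SD under the median of all tested compounds, cut at about 3.7% in these data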;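 further: PTEN knockout HCT116 line with beta catenin targeted HCT116 as companion control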
Lmaj promast: inhibitors of Leishmania major promastigote growth; Leishmania major promastigotes, resazurin fluorescence viability; inhibition, % at 10 µM; 9% of 200,000 active; in the data active means inhibition above about 50%;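 further: promastigotes grown with compound for 44 hours at 28 °C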
Numbers stand for hits; i = inactive; nt = no result given; ! = not active in a repeat. Compounds with a hit are over-represented: about 9.6% of the library has one in this group of screens.

SMILES	bCat KO growth	TNAP act hi DEA	TNAP inh hi DEA	TNAP inh noacc	HCT116 PTEN-null	Lmaj promast
Cc1cccc(CN2C(=O)c3ccccc3Sc3ccc(C(=O)NCCN4CCOCC4)cc32)c1	nt	i	i	i	nt	100
CC(Cc1cccs1)NC(=S)Nc1ccc(F)cc1 (stereo unspecified)	i	i	i	i	i	51
Cn1c(=O)[nH]c(=O)c2c1nc(SCCN1CCCCC1)n2Cc1ccccc1	i	i	i	i	i	99
CCN(CC)CCN(Cc1cc2ccc(C)c(C)c2[nH]c1=O)C(=S)NCc1ccco1	nt	i	i	i	nt	i
CC/C(=N/N=C(\CC)c1ccccc1)c1ccccc1	i	i	i	i	i	i
c1ccc2[nH]c3cc4ncnc4cc3nc2c1	i	i	i	i	i	99
COc1ccccc1Nc1nc2nonc2[nH]c1=O	nt	i	i	i	nt	i
CCn1cc(Cl)c(C(=O)N2N=C(c3ccc4ccccc4c3)CC2c2ccccc2O)n1 (stereo unspecified)	i	i	i	i	i	73
O=C(NCc1ccc2c(c1)OCO2)C1CCCN1C(=O)Nc1cccc(Cl)c1 (stereo unspecified)	i	i	i	i	i	99
COc1cc2c3c(c1)/C(=C1/SC(NC(C)=O)=NC1=O)C(=O)N3C(C)(C)C=C2C	i	i	i	i	i	i
COc1ccc(CC(=O)OCCN(C)C)cc1	i	i	i	i	i	i
O=C(CSCC(=O)Nc1ccccc1)N/N=C/c1c(O)ccc2ccccc12	i	i	i	i	i	100
CC(C)(O)C#Cc1ccc(CN2CCN(CCc3ccccc3)C(CCO)C2)s1 (stereo unspecified)	nt	i	i	i	nt	80
O=C(Nc1ccc(F)cc1)c1sc2cc(C(F)(F)F)cnc2c1-c1cccs1	i	i	i	i	i	56
O=C(CNC(=O)c1ccccc1)N/N=C/c1cccs1	nt	i	i	i	nt	i
Cc1cc(OCCOCCN2CCCC2)ccc1C(C)C	i	i	i	i	i	99.9
CN(C(=O)c1ccccc1C(=O)OCC(=O)NCc1ccccc1)C1CCCCC1	i	i	i	i	i	67
Cc1sc2nc(CSc3nc4ccccc4c(=O)n3CCCN3CCOCC3)[nH]c(=O)c2c1C	i	i	i	i	i	i
CC[C@@H](C)[C@H](NC(=O)OC(C)(C)C)c1nnc(S(=O)(=O)Cc2cc(C)ccc2C)o1	2.8	i	i	i	3.8	i
O=C(O)c1cc([N+](=O)[O-])ccc1NCCO	i	i	i	i	i	56
O=C(CN1C(=O)NC2(CCCCCCC2)C1=O)NC1CCCc2ccccc21 (stereo unspecified)	i	i	i	i	i	i
CCc1nc2oc3cc(OC)ccc3c(=O)c2c(=O)n1Cc1ccccc1	i	i	i	i	i	95
CCOC(=O)c1ccc(NC(=O)CSc2nnc(CCc3ccc(C)o3)n2-c2ccccc2)cc1	i	i	i	i	i	51.6
CC1=NN(c2ccccc2)C(=O)C1(C)[N+](=O)[O-] (stereo unspecified)	i	i	i	i	i	i
CSc1cccc(CN2CCN(CCc3ccccc3)C(CCO)C2)c1 (stereo unspecified)	nt	i	i	i	nt	88
SMILES	bCat KO growth	TNAP act hi DEA	TNAP inh hi DEA	TNAP inh noacc	HCT116 PTEN-null	Lmaj promast
FC(F)(F)c1ccccc1NC(=S)Nc1cccc(Cl)c1	nt	i	i	i	nt	i
COc1ccccc1NC(=O)N(Cc1cccs1)Cc1cc2cc3c(cc2[nH]c1=O)OCO3	i	i	i	i	i	i
CCn1ncc(/C=N\NC(=O)c2ccc3c(c2)c(C)c(C)n3Cc2ccccc2)c1C	i	i	i	i	i	i
CCOc1ccccc1N1CC(C(=O)Nc2ccc3c(c2)OCCO3)CC1=O (stereo unspecified)	nt	i	i	i	nt	i
CC(C)(C)CC(=O)NCCCCCCNC(=O)CC(C)(C)C	i	i	i	i	i	i
COc1cccc(N/C(SCc2cccc([N+](=O)[O-])c2)=C(/C#N)C(=O)NCc2cccs2)c1	i	i	i	i	i	87
O=C(CNC(=O)c1ccccc1O)N/N=C/c1cc(Br)ccc1OC(=O)/C=C/c1ccco1	nt	i	i	i	nt	68
CCc1ccc(OCC(=O)Nc2ncn[nH]2)cc1	nt	i	i	i	nt	i
CCc1ccc(OCC(=O)N/N=C\c2ccco2)c([N+](=O)[O-])c1	i	i	i	i	i	i
CN(c1ccccc1)S(=O)(=O)c1ccc(C(=O)N2CCc3ccccc3C2)cc1	nt	i	i	i	nt	96
O=C(O)C1CCC(N2C(=O)C3C4CCC(C4)C3C2=O)CC1 (stereo unspecified)	nt	i	i	i	nt	i
O=C(N=Nc1c(O)[nH]c2ccc(Br)cc12)c1cc(-c2cccc3ccccc23)n[nH]1	i	i	i	i	i	66
CCOc1cc(C(=O)N/N=C/C(Br)=C/c2ccccc2)cc(OCC)c1OCC	i	i	i	i	2.3	58
Cc1ccc(C(=O)CSc2nnc(-c3ccc4[nH]c(C)c(C)c4c3)o2)cc1C	4.2	i	i	i	2.1	i
CN1CCN(C(=O)C2=C[C@H](C(C)(C)C)C[C@H](OCCCCO)O2)CC1	nt	i	i	i	nt	i
Cc1ccc2nc(C)c(C(=O)NN=C3CCCCCC3)n2c1	nt	i	i	i	nt	i
Cc1cc(SCC(=O)Nc2cccc(S(=O)(=O)N3CCOCC3)c2)nc2ccccc12	nt	i	i	i	nt	i
CCCCOC(=O)c1ccc(NC(=O)C(=O)NCC2CCCO2)cc1 (stereo unspecified)	i	i	i	i	i	i
CC(=O)N1CCN(c2ccc(NC(=O)c3ccc(C(C)(C)C)cc3)cc2)CC1	5.9	i	i	i	i	97
CCc1ccccc1N(C1=NCCCS1)S(=O)(=O)c1ccc(C(C)(C)C)cc1	i	i	i	i	i	i
O=C(Nc1ccc(F)cc1)NC1(C(=O)NCc2cccs2)CCCCC1	i	i	i	i	i	86.8
CCOC(=O)c1cc(-c2ccccc2)nc2nc(N3CCCCC3)sc12	i	i	i	i	i	72.5
COc1cccc(NC(=S)N(CCCN2CCC(C)CC2)Cc2cccs2)c1	nt	i	i	i	nt	67.5
O=C(CNc1ccccc1)N/N=C/c1ccc([N+](=O)[O-])o1	2.6	i	i	i	i	100
CC1=NN(C(=O)CCc2ccc3c(c2)OCO3)C(O)(C(F)(F)F)C1 (stereo unspecified)	nt	i	i	i	nt	i
SMILES	bCat KO growth	TNAP act hi DEA	TNAP inh hi DEA	TNAP inh noacc	HCT116 PTEN-null	Lmaj promast
COc1cc(/C=C2\C(=N)N3N=CSC3=NC2=O)cc(Br)c1OC(=O)c1ccco1	nt	i	i	i	nt	i
CC(C)(C)NC(=O)CSc1nc2ccc(NC(=O)CSc3nnc(N)s3)cc2s1	i	i	i	i	i	71
O=C(Cc1c(F)cccc1Cl)N(Cc1ccccc1)c1ccccn1	nt	i	i	i	nt	i
O=C(N/N=C/c1cc(Cl)ccc1O)c1ccc(Br)cc1	i	i	i	i	i	99
COc1cccc(OC)c1C(=O)Nc1nc2ccc([N+](=O)[O-])cc2s1	nt	i	i	i	nt	i
O=C(CNC(=O)c1cccs1)N/N=C/c1c[nH]c2ccccc12	nt	i	i	i	nt	i

Screening data: PubChem BioAssay, several laboratories
